Test results taken from paper PMC12079426 (RSC Advances, 2025).
Where “and” joins values, the source holds several entries; their conditions need not be identical. Identical values can stand only once.

What was measured:
Type in all cases: in vivo
female Swiss albino mice [1] = test: Acute oral toxicity study; conditions: individual mice; for Body weight Day 0: pre-administration fasting weight
How it was run: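 Female Swiss albino mice (20–23 g) kept at 22 ± 3 °C, 50–65% humidity, 12 h light/dark. OECD 423 stepwise design, three mice per step: 300 mg/kg, then 2000 mg/kg. Test compound was given in distilled water by oral intubation needle. Feed was withheld 3–4 h before and 2 h after dosing. Fasting weight was taken pre-dose, then on days 7 and 14.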

female Swiss albino mice [2] = test: Forced Swim Test; conditions: percentage decrease in duration of immobility compared to disease control
How it was run: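 Female Swiss albino mice (20–23 g) were dosed 30 min before testing: saline 10 mL/kg (control), fluoxetine 10 mg/kg (standard), or test compound 100 mg/kg. Two 10-min swim sessions ran 24 h apart (pre-test, then test). Water was at 23 ± 1 °C, deep enough that hind legs could not touch bottom, and changed after each trial. Immobility duration reported as mean ± SEM.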

female Swiss albino mice [3] = test: Tail Suspension Test; conditions: percentage decrease in duration of immobility compared to disease control
How it was run: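 Female Swiss albino mice (20–23 g) received standard or test compound 30 min before testing. Each mouse was hung by the tail from a hook in a three-sided chamber, 50 cm above the surface. Total immobility was recorded over a 10-min session and reported as mean ± SEM.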

Structure (SMILES): Cc1nn(-c2ccccc2)c(N2CCCCC2)c1/C=C/C(=O)c1ccc(-n2c3ccccc3c3ccccc32)cc1 [13a, (E)-1-(4-(9H-Carbazol-9-yl)phenyl)-3-(3-methyl-1-phenyl-5-(piperidin-1-yl)-1H-pyrazol-4-yl)prop-2-en-1-one]
- Body weight Day 7 (female Swiss albino mice [1]; Step I 300 mg kg^−1 oral): 28 g and 26.5 g and 29 g
- Body weight Day 14 (female Swiss albino mice [1]; Step I 300 mg kg^−1 oral): 32 g and 33 g and 34.5 g
- Body weight Day 0 (female Swiss albino mice [1]; Step I 300 mg kg^−1 oral): 22.5 g and 21.5 g and 25 g
- Body weight Day 7 (female Swiss albino mice [1]; Step II 2000 mg kg^−1 oral): 29.5 g and 29 g and 30 g
- Body weight Day 14 (female Swiss albino mice [1]; Step II 2000 mg kg^−1 oral): 33 g and 32.5 g and 35 g
- Body weight Day 0 (female Swiss albino mice [1]; Step II 2000 mg kg^−1 oral): 24 g and 23.5 g
- DID (%) Forced swim test (female Swiss albino mice [2]): 24.92%
- DID (%) Tail suspension test (female Swiss albino mice [3]): 5.74%

Structure (SMILES): Cc1nn(-c2ccccc2)c(N2CCCCC2)c1/C=C/C(=O)c1ccc(-n2ccc3ccccc32)cc1 [14a, (E)-1-(4-(1H-Indol-1-yl)phenyl)-3-(3-methyl-1-phenyl-5-(piperidin-1-yl)-1H-pyrazol-4-yl)prop-2-en-1-one]
- DID (%) Forced swim test (female Swiss albino mice [2]): 16.61%
- DID (%) Tail suspension test (female Swiss albino mice [3]): 2.58%

Structure (SMILES): Cc1nn(-c2ccccc2)c(N2CCOCC2)c1/C=C/C(=O)c1ccc(-n2cccc2)cc1 [15b, (E)-1-(4-(1H-Pyrrol-1-yl)phenyl)-3-(3-methyl-5-morpholino-1-phenyl-1H-pyrazol-4-yl)prop-2-en-1-one]
- DID (%) Forced swim test (female Swiss albino mice [2]): 11.56%
- DID (%) Tail suspension test (female Swiss albino mice [3]): 5.74%

Structure (SMILES): Cc1nn(-c2ccccc2)c(-n2nnc3ccccc32)c1/C=C/C(=O)c1ccc(-n2c3ccccc3c3ccccc32)cc1 [13c, (E)-3-(5-(1H-Benzo[d][1,2,3]triazol-1-yl)-3-methyl-1-phenyl-1H-pyrazol-4-yl)-1-(4-(9H-carbazol-9-yl)phenyl)prop-2-en-1-one]
- Body weight Day 7 (female Swiss albino mice [1]; Step I 300 mg kg^−1 oral): 26.5 g
- Body weight Day 14 (female Swiss albino mice [1]; Step I 300 mg kg^−1 oral): 31 g and 30 g
- Body weight Day 0 (female Swiss albino mice [1]; Step I 300 mg kg^−1 oral): 22.5 g and 23.5 g and 21.5 g
- Body weight Day 7 (female Swiss albino mice [1]; Step II 2000 mg kg^−1 oral): 28 g and 28.5 g and 29.5 g
- Body weight Day 14 (female Swiss albino mice [1]; Step II 2000 mg kg^−1 oral): 33.5 g and 34.5 g
- Body weight Day 0 (female Swiss albino mice [1]; Step II 2000 mg kg^−1 oral): 22 g and 23.5 g
- DID (%) Forced swim test (female Swiss albino mice [2]): 35.63%
- DID (%) Tail suspension test (female Swiss albino mice [3]): 34.67%

Structure (SMILES): Cc1nn(-c2ccccc2)c(N2CCOCC2)c1/C=C/C(=O)c1ccc(-n2c3ccccc3c3ccccc32)cc1 [13b, (E)-1-(4-(9H-Carbazol-9-yl)phenyl)-3-(3-methyl-5-morpholino-1-phenyl-1H-pyrazol-4-yl)prop-2-en-1-one]
- Body weight Day 7 (female Swiss albino mice [1]; Step I 300 mg kg^−1 oral): 26.5 g and 29 g and 29.5 g
- Body weight Day 14 (female Swiss albino mice [1]; Step I 300 mg kg^−1 oral): 32.5 g and 36 g and 34.5 g
- Body weight Day 0 (female Swiss albino mice [1]; Step I 300 mg kg^−1 oral): 23.5 g and 24 g
- Body weight Day 7 (female Swiss albino mice [1]; Step II 2000 mg kg^−1 oral): 27.5 g and 30.5 g and 27 g
- Body weight Day 14 (female Swiss albino mice [1]; Step II 2000 mg kg^−1 oral): 32 g and 34.5 g
- Body weight Day 0 (female Swiss albino mice [1]; Step II 2000 mg kg^−1 oral): 23 g and 24.5 g and 21.5 g
- DID (%) Forced swim test (female Swiss albino mice [2]): 23.47%
- DID (%) Tail suspension test (female Swiss albino mice [3]): 11.30%

Structure (SMILES): Cc1nn(-c2ccccc2)c(N2CCCCC2)c1/C=C/C(=O)c1ccc(-n2cccc2)cc1 [15a, (E)-1-(4-(1H-Pyrrol-1-yl)phenyl)-3-(3-methyl-1-phenyl-5-(piperidin-1-yl)-1H-pyrazol-4-yl)prop-2-en-1-one]
- DID (%) Forced swim test (female Swiss albino mice [2]): 6.55%
- DID (%) Tail suspension test (female Swiss albino mice [3]): 4.50%

Structure (SMILES): Cc1nn(-c2ccccc2)c(N2CCOCC2)c1/C=C/C(=O)c1ccc(-n2ccc3ccccc32)cc1 [14b, (E)-1-(4-(1H-Indol-1-yl)phenyl)-3-(3-methyl-5-morpholino-1-phenyl-1H-pyrazol-4-yl)prop-2-en-1-one]
- DID (%) Forced swim test (female Swiss albino mice [2]): 2.22%
- DID (%) Tail suspension test (female Swiss albino mice [3]): 1.92%

Structure (SMILES): Cc1nn(-c2ccccc2)c(-n2nnc3ccccc32)c1/C=C/C(=O)c1ccc(-n2ccc3ccccc32)cc1 [14c, (E)-3-(5-(1H-Benzo[d][1,2,3]triazol-1-yl)-3-methyl-1-phenyl-1H-pyrazol-4-yl)-1-(4-(1H-indol-1-yl)phenyl)prop-2-en-1-one]
- DID (%) Forced swim test (female Swiss albino mice [2]): 17.90%
- DID (%) Tail suspension test (female Swiss albino mice [3]): 9.60%

Structure (SMILES): CNCCC(Oc1ccc(C(F)(F)F)cc1)c1ccccc1 (stereo not shown) [Fluoxetine, reference compound]
- DID (%) Forced swim test (female Swiss albino mice [2]): 56.17%
- DID (%) Tail suspension test (female Swiss albino mice [3]): 59.67%

Structure (SMILES): COc1c(/C=C/C(=O)c2ccc(-n3cccc3)cc2)c(C)nn1-c1ccccc1 [15d, (E)-1-(4-(1H-Pyrrol-1-yl)phenyl)-3-(5-methoxy-3-methyl-1-phenyl-1H-pyrazol-4-yl)prop-2-en-1-one]
- DID (%) Forced swim test (female Swiss albino mice [2]): 22.53%
- DID (%) Tail suspension test (female Swiss albino mice [3]): 16.24%

Structure (SMILES): COc1c(/C=C/C(=O)c2ccc(-n3c4ccccc4c4ccccc43)cc2)c(C)nn1-c1ccccc1 [13d, (E)-1-(4-(9H-Carbazol-9-yl)phenyl)-3-(5-methoxy-3-methyl-1-phenyl-1H-pyrazol-4-yl)prop-2-en-1-one]
- DID (%) Tail suspension test (female Swiss albino mice [3]): 8.55%

Structure (SMILES): Cc1nn(-c2ccccc2)c(-n2nnc3ccccc32)c1/C=C/C(=O)c1ccc(-n2cccc2)cc1 [15c, (E)-3-(5-(1H-Benzo[d][1,2,3]triazol-1-yl)-3-methyl-1-phenyl-1H-pyrazol-4-yl)-1-(4-(1H-pyrrol-1-yl)phenyl)prop-2-en-1-one]
- DID (%) Forced swim test (female Swiss albino mice [2]): 22.99%
- DID (%) Tail suspension test (female Swiss albino mice [3]): 14.60%

Structure (SMILES): COc1c(/C=C/C(=O)c2ccc(-n3ccc4ccccc43)cc2)c(C)nn1-c1ccccc1 [14d, (E)-1-(4-(1H-Indol-1-yl)phenyl)-3-(5-methoxy-3-methyl-1-phenyl-1H-pyrazol-4-yl)prop-2-en-1-one]
- DID (%) Forced swim test (female Swiss albino mice [2]): 13.62%
- DID (%) Tail suspension test (female Swiss albino mice [3]): 5.57%
